From ChEMBL document CHEMBL4619773, “Chemoreactive-Inspired Discovery of Influenza A Virus Dual Inhibitor to Block Hemagglutinin-Mediated Adsorption and Membrane Fusion” (J Med Chem, 2020)
The source made the active and inactive calls. The calls are words filed in the database; no cut-off is given here.

What was measured:
[1] = Cytotoxicity in dog MDCK cells assessed as reduction in cell viability incubated for 48 hrs by crystal violet staining based assay; parameters: species or system Canis lupus familiaris
[2] = test system: Influenza A virus H3N2; assay: Antiviral activity against Influenza A virus H3N2 (A/swine/Minnesota/02719/2009) infected in MDCK cells incubated for 3 days by crystal violet staining based plaque assay; assay type: functional, organism-based; conditions: 72 h
Summary of the method: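 Confluent MDCK monolayers were exposed to 10-fold serial virus dilutions for 1 h at 37 °C, then washed. The overlay was DMEM with 1.5% agarose, 0.02% DEAE-dextran and 1 µg/ml TPCK-trypsin. After 3 days at 37 °C in 5% CO2, cells were fixed with 0.05% glutaraldehyde, stained with 1% crystal violet in 20% ethanol, and plaques were counted.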

[3] = test system: Influenza A virus; assay: Antiviral activity against Influenza A virus (A/Puerto Rico/8/1934(H1N1)) infected in Kunming mouse assessed as decrease in pulmonary viral titers at 20 to 40 ug/day dosed intranasally starting 4 hrs after viral challenge and continued for 4 days by plaque assay; assay type: functional, organism-based
Summary of the method: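 Four-week-old female Kunming mice were infected intranasally with PR8 (500 PFU/mouse in 40 µL PBS), randomized, and dosed once daily orally or intranasally. On day 4 the mice were euthanized; lungs were removed, weighed, homogenized in PBS, and titrated by plaque assay.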

[4] = test system: Influenza A virus; assay: Antiviral activity against Influenza A virus (A/Puerto Rico/8/1934(H1N1)) infected in Kunming mouse assessed as improvement in body weight at 5 to 10 mg/kg/day, po starting 4 hrs after viral challenge and continued for 7 days and measured up to day 14 by plaque assay; assay type: functional, organism-based
Summary of the method: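 Groups of 10 female Kunming mice were infected intranasally with PR8 (1000 PFU/mouse) on day 0 and dosed once daily for seven days. Weight and clinical signs were recorded daily. Mice losing more than 25% of pre-infection weight were scored dead and euthanized; survivors were killed on day 14.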

[5] = Toxicity in Kunming mouse assessed as effect on blood urea nitrogen level at 5 to 10 mg/kg/day, po for 7 days; assay type: organism-based; conditions: in vivo, 168 h
Summary of the method: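 Male Kunming mice (20–25 g) received compound orally at 5 or 10 mg/kg/day, suspended in 0.5% sodium carboxymethyl cellulose, once daily for 7 days; controls received vehicle. Serum was collected under isoflurane 24 h after the last dose. AST, ALT, CR, BUN, LDH, CK and CK-MB were measured with commercial kits.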

[6] = molecular target: Neuraminidase (Influenza A virus (A/Puerto Rico/8/1934(H1N1))) (UniProt P03468); assay: Inhibition of neuraminidase in inactivated Influenza A virus (A/Puerto Rico/8/1934(H1N1)) supernatants at 12.5 to 200 ug/mL pre-incubated for 30 mins by fluorescence based assay relative to control
Neuraminidase (Influenza A virus (A/Puerto Rico/8/1934(H1N1))), sequence (P03468 whole entry): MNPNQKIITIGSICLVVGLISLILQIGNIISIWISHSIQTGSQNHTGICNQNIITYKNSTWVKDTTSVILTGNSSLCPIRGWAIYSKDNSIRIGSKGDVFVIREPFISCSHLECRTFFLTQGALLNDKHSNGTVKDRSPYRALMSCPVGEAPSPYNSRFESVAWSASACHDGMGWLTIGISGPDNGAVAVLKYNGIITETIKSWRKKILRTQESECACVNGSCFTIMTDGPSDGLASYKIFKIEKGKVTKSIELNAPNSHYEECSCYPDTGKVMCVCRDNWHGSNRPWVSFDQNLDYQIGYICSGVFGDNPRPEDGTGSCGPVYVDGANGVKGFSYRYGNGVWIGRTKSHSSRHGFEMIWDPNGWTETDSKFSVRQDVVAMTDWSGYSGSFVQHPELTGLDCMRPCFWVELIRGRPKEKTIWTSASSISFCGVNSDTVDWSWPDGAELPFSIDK
Summary of the method: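 Inactivated PR8 virus supernatant was mixed with compound diluted in 33 mM MES ([…]) and 4 mM CaCl2 for 30 min at 37 °C. MUNANA (20 µM) was then added for 30 min at 37 °C. The reaction was stopped with 25% ethanol and 0.1 M glycine, pH 10.7. Fluorescence was read at ex 360 and em 440 nm.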

[7] = Toxicity in Influenza A virus (A/Puerto Rico/8/1934(H1N1)) infected Kunming mouse assessed as induction of body weight loss at 5 to 10 mg/kg/day, po starting 4 hrs after viral challenge and continued for 7 days by plaque assay; assay type: organism-based; conditions: in vivo
[8] = test system: Influenza A virus; assay: Antiviral activity against Influenza A virus (A/Puerto Rico/8/1934(H1N1)) infected in Kunming mouse assessed as decrease in lung IL6 level at 5 to 10 mg/kg/day, po starting 4 hrs after viral challenge and continued for 4 days by ELISA; assay type: functional, organism-based
Summary of the method: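 Four-week-old female Kunming mice received PR8 intranasally (500 PFU/mouse in 40 µL PBS) and were then dosed once daily orally or intranasally. Lungs were collected on day 4, and TNF-α and IL-6 in lung tissue were measured by ELISA.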

[9] = Cumulative drug excretion in mouse urine at 5 mg/kg, po administered as single dose measured after 72 hrs; assay type: ADME, organism-based; conditions: read-out: Drug excretion
Summary of the method: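 Single oral (gavage, 0.5% CMC-Na) or iv (tail vein, PEG400) dosing was given to male Kunming mice or Sprague Dawley rats held in metabolic cages. Urine and feces were collected at intervals to 72 h. Feces were dried, ground and homogenized in water (1:9 w/v). Samples were precipitated with acetonitrile containing internal standard and analysed by LC-MS/MS.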

[10] = test system: Influenza A virus; assay: Antiviral activity against Influenza A virus (A/California/04/2009(H1N1)) infected in MDCK cells by HA assay; assay type: functional, organism-based
Summary of the method: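 MDCK cells were infected at high moi (≈3.0 PFU/cell). Virus-containing supernatants were serially diluted 2-fold and mixed with an equal volume of 1% chicken red blood cells. After 60 min at 4 °C, wells were scored for button sedimentation versus opaque agglutination to give titers.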

[11] = Binding affinity to Influenza A virus (A/Aichi/2/1968(H3N2)) Hemagglutinin at 1.5625 to 50 uM by SPR assay
Summary of the method: (§1)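 HA protein was immobilized on CM5 chips. Compound (50, […], 12.5, 6.25, 3.125, 1.5625 µM) was injected for 2 min, followed by a 10-min PBST wash and regeneration with 2 mM NaOH for 30 s. Runs were at 25 °C with 2 µl/s flow, using a blank HA-free reference channel. KD was obtained from kinetic fitting.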

[12] = AUC (0 to t) in rat at 0.35 mg/kg /kg, iv administered as single dose; assay type: ADME, organism-based; conditions: in vivo
Summary of the method: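 Male Kunming mice (20-25 g) and male Sprague Dawley rats (180-220 g) were fasted 12 h before dosing. Oral dosing was by gavage as a suspension in 0.5% sodium carboxymethyl cellulose; iv dosing was via tail vein in PEG400. Serial plasma samples were taken to 24 h, protein-precipitated with acetonitrile plus N-CH3 internal standard, and quantified by LC-MS/MS (n=3). Bioavailability = AUCoral/AUCiv.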

[13] = molecular target: Hemagglutinin (Influenza A virus (A/Puerto Rico/8/1934(H1N1))) (UniProt P03452); assay: Inhibition of Hemagglutinin in Influenza A virus (A/Puerto Rico/8/1934(H1N1))/H1N1 pseudovirus infected in 293FT cells assessed as reduction in virus infection at 50 ug/ml pre-treated with virus before infection and measured after 48 hrs by inverted fluorescence microscopy; assay type: cell-based
Hemagglutinin (Influenza A virus (A/Puerto Rico/8/1934(H1N1))), sequence (P03452 whole entry): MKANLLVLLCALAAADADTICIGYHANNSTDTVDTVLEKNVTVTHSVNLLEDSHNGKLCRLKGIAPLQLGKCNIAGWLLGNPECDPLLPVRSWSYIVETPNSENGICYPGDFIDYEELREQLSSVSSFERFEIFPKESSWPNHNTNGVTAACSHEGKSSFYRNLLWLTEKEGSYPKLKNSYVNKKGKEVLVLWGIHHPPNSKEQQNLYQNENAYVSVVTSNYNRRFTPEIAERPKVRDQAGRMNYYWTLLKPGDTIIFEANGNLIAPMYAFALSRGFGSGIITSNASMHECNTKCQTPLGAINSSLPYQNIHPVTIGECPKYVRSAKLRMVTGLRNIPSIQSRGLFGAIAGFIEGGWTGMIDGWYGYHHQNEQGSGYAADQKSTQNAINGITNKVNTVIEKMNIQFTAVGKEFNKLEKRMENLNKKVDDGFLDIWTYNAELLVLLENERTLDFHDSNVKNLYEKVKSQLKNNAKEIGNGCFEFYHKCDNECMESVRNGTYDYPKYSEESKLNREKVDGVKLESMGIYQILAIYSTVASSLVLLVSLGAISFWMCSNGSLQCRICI
Summary of the method: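 PR8 pseudoviruses (IAV-GFP) carrying wild-type HA or a mutant HA (T30N/E233D/T359A or T359A) were made in 293FT cells by co-transfecting HA, NA, HIV backbone and GFP reporter plasmids, and supernatants were harvested at 48 h. Pseudovirus was pretreated with compound at 50 µg/ml for 1 h at 37 °C before infection. Infected GFP-positive cells were viewed by fluorescence microscopy 48 h p.i.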

[14] = Metabolic stability in human liver microsomes at 2 uM after 60 mins; assay type: ADME, Microsome; conditions: read-out: Stability
Summary of the method: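 Mouse, rat or human liver microsomes (final 0.5 mg/mL protein) were preincubated with an NADPH-regenerating system in 50 mM Tris-HCl pH 7.4 at 37 °C for 5 min. Compound was added at 2 µM final and incubated at 37 °C; NADPH-free incubations served as controls. Reactions were quenched with acetonitrile plus internal standard at 60 min. Percent remaining was measured by LC-MS/MS (n=3).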

[15] = molecular target: Hemagglutinin (Influenza A virus (A/Puerto Rico/8/1934(H1N1)), UniProt P03452); assay: Binding affinity to Influenza A virus (A/Puerto Rico/8/1934(H1N1)) Hemagglutinin at 1.5625 to 50 uM by SPR assay; conditions: read-out: Kd; summary of the method: as §1
Hemagglutinin (Influenza A virus (A/Puerto Rico/8/1934(H1N1)), UniProt P03452), sequence (P03452 whole entry): as above

CC(=O)c1cc(C)c(O)c(Cc2[nH]c3ccccc3c2Cc2c(O)c(C)cc(C(C)=O)c2O)c1O
CC50 at 48 h [1]: 1470 µM | IC50 [2]: < 13 µg/mL | Activity [3]: Active | Activity [4]: Active | Activity [5]: Non-Toxic | inhibition [6]: < 15% | Activity [7]: Non-Toxic | Activity [8]: Active | dose excreted at 72 h [9]: 0.03% | Activity [10]: Dose-dependent effect | Kd [11]: 7.3 µM | AUC(0-t) [12]: 10100 ng·h/mL | inhibition [13]: Active | remaining at 1 h, 2 µM [14]: 71.6% | Kd [15]: 6.3 µM
